Structures can show the parent of a compound that is named as a salt.
Assays:
[1] = two-step process in the liver; ref 8 9; cited from earlier work
[2] = system: ADP-induced platelet aggregation; experiment: ADP-induced platelet aggregation in whole blood, impedance aggregometry; format: in vivo, human; details: for mean %inhibition of platelet aggregation: all subjects
[3] = Safety assessment, treatment emergent adverse events; format: in vivo, human; details: A n=40, B n=39
In short: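 Healthy Indian adults (18–45 y, BMI 18.50–29.90 kg/m²) were CYP2C19-genotyped at two laboratories as *1/*1 or *2/*2. Randomised two-period crossover: loading dose day 1, then once-daily maintenance doses days 2–6, with a washout of at least 14 days. The investigator recorded adverse events throughout the study, along with PT/PTT, vital signs, ECGs, haematology, blood chemistry, urinalysis and physical examinations.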

[4] = system: CYP2C19; details: ref 8 9; cited from earlier work

SMILES: COC(=O)[C@H](c1ccccc1Cl)N1CCc2sccc2C1 [Clopidogrel, Hydrogen sulfate;hydron;methyl (2S)-2-(2-chlorophenyl)-2-(6,7-dihydro-4H-thieno[3,2-c]pyridin-5-yl)acetate]
- share of the drug converted to the active metabolite H4 [1]: 15%
- mean %inhibition of platelet aggregation ([2]; 6 hours postdose (loading dose: AT-10 40 mg, clopidogrel 300 mg)): 18.53%
- mean %inhibition of platelet aggregation ([2]; 6 hours postdose on day 6 (maintenance dose: AT-10 10 mg, clopidogrel 75 mg)): 51.19%
- time at which inhibition of ADP-induced platelet aggregation reaches the peak ([2]; postdose): around 6 hours
- Treatment emergent adverse events: Anxiety [3]: 00.0 (00.0) n (%) E
- Treatment emergent adverse events: Cough [3]: 00.0 (00.0) n (%) E
- Treatment emergent adverse events: Psychiatric disorders [3]: 00.0 (00.0) n (%) E
- Treatment emergent adverse events: Respiratory, thoracic and mediastinal disorders [3]: 00.0 (00.0) n (%) E
- contribution of CYP2C19 to the first metabolic step (Step 1) [4]: 45%

From paper PMC11815446 (Open Heart, 2025)
